The results in this text go back to PMC11325413 (ACS Omega, 2024).

One data set has as its system A-549. In words: Cytotoxicity assay, lung cancer cell line. The format is cell-based. The note with it: Homo sapiens, A549, read-out: cytotoxic activity IC50 ± SEM, A-549. In a few lines:
(§1)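 Cytotoxicity of test compound was measured by MTT assay in a panel of four human cancer cell lines, with IC50 derived from the viability read-out.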

A further data set relates to HT-29. Kind of data set: Cytotoxicity assay, colon cancer cell line. The format is cell-based. The note with it: Homo sapiens, HT-29, read-out: cytotoxic activity IC50 ± SEM, HT-29. In a few lines:
as §1

The next data set concerns MCF-7. Kind of data set: Cytotoxicity assay, breast cancer cell line. The format is cell-based. The note with it: Homo sapiens, MCF7, read-out: cytotoxic activity IC50 ± SEM, MCF-7. In a few lines:
as §1

A further data set concerns Panc-1. Kind of data set: Cytotoxicity assay, pancreatic cancer cell line. The format is cell-based. The note with it: Homo sapiens, PANC-1, read-out: cytotoxic activity IC50 ± SEM, Panc-1. In a few lines: as §1
The subject of data set [1] is four human cancer cell lines (A-549, MCF-7, Panc-1, HT-29). Kind of data set: Cytotoxicity assay, average over the four cancer cell lines. It counts as cell-based. The note with it: read-out: cytotoxic activity average IC50 (GI50).
The target in the next data set is EGFR (Homo sapiens, UniProt P00533). In words: EGFR-TK inhibitory assay. The format is biochemical.
Sequence of EGFR (P00533 669-1210): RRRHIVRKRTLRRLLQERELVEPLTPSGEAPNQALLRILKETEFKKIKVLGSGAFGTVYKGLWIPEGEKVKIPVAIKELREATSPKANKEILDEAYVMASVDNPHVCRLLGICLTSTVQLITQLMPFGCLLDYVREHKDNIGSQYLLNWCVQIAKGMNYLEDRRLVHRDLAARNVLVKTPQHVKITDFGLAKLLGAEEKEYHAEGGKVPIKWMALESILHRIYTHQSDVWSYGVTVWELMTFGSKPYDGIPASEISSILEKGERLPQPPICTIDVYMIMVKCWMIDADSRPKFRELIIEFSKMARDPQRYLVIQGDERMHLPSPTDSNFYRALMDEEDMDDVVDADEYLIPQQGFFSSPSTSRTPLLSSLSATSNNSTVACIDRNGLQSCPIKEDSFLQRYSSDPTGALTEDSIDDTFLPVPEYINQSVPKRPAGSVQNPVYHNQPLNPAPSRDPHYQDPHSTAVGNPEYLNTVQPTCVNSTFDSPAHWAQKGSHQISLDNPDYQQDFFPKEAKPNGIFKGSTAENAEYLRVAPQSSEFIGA
A further data set has as its system CK-18. In words: Apoptosis marker immunoassay in A-549: CK-18. The note with it: A-549 cells. It counts as cell-based, human. In a few lines: (§2)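 Sandwich immunoassay quantifying pro-apoptotic (p53, BAX, caspase 3, caspase 6) and antiapoptotic (BCL-2, CK-18) proteins in human lung A-549 cells treated with test compound. Levels are expressed as fold change relative to untreated control cells, as mean ± SD of three independent experiments.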

For a further data set, the system named is MCF-10A cells. In words: Cell viability assay. It counts as cell-based, human. Particulars: 50 μM doses. In a few lines:
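Normal human mammary gland epithelial MCF-10A cells were incubated with test compound for 4 days, and viability was read by MTT assay.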

The target in the next data set is VEGFR-2 (Homo sapiens, UniProt P35968). Kind of data set: VEGFR-2 inhibitory kinase assay. The format is biochemical.
Sequence of VEGFR-2 (P35968 20-1356): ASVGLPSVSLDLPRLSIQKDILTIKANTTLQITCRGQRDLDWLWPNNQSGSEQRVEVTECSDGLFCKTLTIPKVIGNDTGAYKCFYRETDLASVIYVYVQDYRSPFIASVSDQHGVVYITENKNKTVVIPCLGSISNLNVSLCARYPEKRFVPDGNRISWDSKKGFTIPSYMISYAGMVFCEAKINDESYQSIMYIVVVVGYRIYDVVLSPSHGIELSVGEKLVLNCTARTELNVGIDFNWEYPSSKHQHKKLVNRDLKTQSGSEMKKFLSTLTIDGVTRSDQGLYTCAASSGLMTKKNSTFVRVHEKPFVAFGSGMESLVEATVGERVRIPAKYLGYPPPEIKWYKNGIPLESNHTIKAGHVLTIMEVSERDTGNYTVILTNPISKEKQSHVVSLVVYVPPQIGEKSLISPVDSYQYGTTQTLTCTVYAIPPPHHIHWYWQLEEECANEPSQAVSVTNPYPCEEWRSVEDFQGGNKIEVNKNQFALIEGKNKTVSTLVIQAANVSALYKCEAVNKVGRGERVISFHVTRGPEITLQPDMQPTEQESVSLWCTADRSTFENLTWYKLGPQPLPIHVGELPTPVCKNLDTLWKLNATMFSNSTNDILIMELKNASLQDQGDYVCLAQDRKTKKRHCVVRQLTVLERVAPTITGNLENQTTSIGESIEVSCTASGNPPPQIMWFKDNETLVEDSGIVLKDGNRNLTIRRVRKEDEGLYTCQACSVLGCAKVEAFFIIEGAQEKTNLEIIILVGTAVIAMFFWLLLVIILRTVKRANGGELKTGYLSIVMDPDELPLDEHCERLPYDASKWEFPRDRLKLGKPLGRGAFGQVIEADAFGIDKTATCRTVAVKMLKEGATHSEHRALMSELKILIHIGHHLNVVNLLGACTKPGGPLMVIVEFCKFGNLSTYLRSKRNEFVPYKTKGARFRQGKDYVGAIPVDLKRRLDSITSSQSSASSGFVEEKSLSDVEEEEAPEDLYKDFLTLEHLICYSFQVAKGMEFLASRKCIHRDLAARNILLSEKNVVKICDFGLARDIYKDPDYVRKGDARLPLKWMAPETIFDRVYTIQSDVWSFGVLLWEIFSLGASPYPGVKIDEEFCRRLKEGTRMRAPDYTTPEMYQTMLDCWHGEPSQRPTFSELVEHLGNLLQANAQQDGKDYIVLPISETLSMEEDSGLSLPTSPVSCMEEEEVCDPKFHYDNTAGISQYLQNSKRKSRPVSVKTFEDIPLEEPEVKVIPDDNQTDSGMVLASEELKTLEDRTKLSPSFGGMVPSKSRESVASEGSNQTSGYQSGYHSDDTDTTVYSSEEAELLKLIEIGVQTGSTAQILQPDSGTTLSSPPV
The next data set deals with caspase 3. Kind of data set: Apoptosis marker immunoassay in A-549: caspase 3. The format is cell-based, human. Particulars: A-549 cells. In a few lines: as §2
Another data set relates to BAX. Kind of data set: Apoptosis marker immunoassay in A-549: BAX. The note with it: A-549 cells. The format is cell-based, human. In a few lines: as §2
In a further data set the test system is p53. In words: Apoptosis marker immunoassay in A-549: p53. The note with it: A-549 cells. It counts as cell-based, human. In a few lines: as §2
The test system of a further data set is caspase 6. Kind of data set: Apoptosis marker immunoassay in A-549: caspase 6. The format is cell-based, human. The note with it: A-549 cells. In a few lines: as §2

One may read the IC50 as the concentration needed to halve the response being measured.

With `C#Cc1cccc(Nc2ncnc3cc(OCCOC)c(OCCOC)cc23)c1` [erlotinib, reference compound], the IC50 with A-549 is 30 ± 3 nM; in the data set with HT-29, 30 ± 3 nM; in the data set on MCF-7 it was 40 ± 3 nM; with Panc-1, 30 ± 3 nM.
With `COc1cc(C2NC(=O)NC(C)=C2C(=O)OC(C)C)cc(OC)c1OC` (stereo not shown) [Compound 11, Isopropyl 6-Methyl-2-oxo-4-(3,4,5-trimethoxyphenyl)-1,2,3,4-tetrahydropyrimidine-5-carboxylate], the IC50 in the data set on A-549 came to 56 ± 5 nM; in the data set on HT-29, 59 ± 5 nM; in the data set with MCF-7, 58 ± 5 nM; in data set [1], 57 nM; with Panc-1, 56 ± 5 nM.
On to `CC1=C(C(=O)OC(C)C)C(c2ccc(O)cc2)NC(=S)N1` (stereo not shown) [Compound 8, Isopropyl 4-(4-Hydroxyphenyl)-6-methyl-2-thioxo-1,2,3,4-tetrahydropyrimidine-5-carboxylate], for which the IC50 was 64 ± 6 nM in the data set with A-549; 68 ± 6 nM in the data set with HT-29; 68 ± 6 nM in the data set on MCF-7; 67 nM in data set [1]; 67 ± 6 nM in the data set on Panc-1.
For `COc1ccc(C2NC(=O)NC(C)=C2C(=O)OC(C)C)cc1OC` (stereo not shown) [Compound 10, Isopropyl 4-(3,4-Dimethoxyphenyl)-6-methyl-2-oxo-1,2,3,4-tetrahydropyrimidine-5-carboxylate], the IC50 with A-549 worked out at 52 ± 5 nM; in the data set on HT-29, 54 ± 5 nM; in the data set with MCF-7, 55 ± 5 nM; in data set [1], 53 nM; in the data set with Panc-1, 52 ± 5 nM.
Regarding `CC1=C(C(=O)OC(C)C)C(c2ccc(O)cc2)NC(=O)N1` (stereo not shown) [Compound 13, Isopropyl 4-(4-Hydroxyphenyl)-6-methyl-2-oxo-1,2,3,4-tetrahydropyrimidine-5-carboxylate], the IC50 with A-549 stood at 62 ± 6 nM; in the data set with HT-29, 64 ± 6 nM; with MCF-7, 64 ± 6 nM; in data set [1] it was 62 nM; in the data set on Panc-1, 61 ± 6 nM.
As for `COc1cc(C2NC(=O)NC(C)=C2C(=O)OC(C)C)ccc1OCc1ccccc1` (stereo not shown) [Compound 15, Isopropyl 4-[4-(Benzyloxy)-3-methoxyphenyl]-6-methyl-2-oxo-1,2,3,4-tetrahydropyrimidine-5-carboxylate], the IC50 worked out at 84 ± 5 nM at EGFR; 33 ± 3 nM with A-549; 36 ± 3 nM with HT-29; 3.5 ± 0.03 nM against VEGFR-2; 36 ± 3 nM in the data set on MCF-7; 35 nM in data set [1]. The IC50 with Panc-1 was found to be 34 ± 3 nM. Further, the “CK 18 protein expression level compared to control untreated cells” value with CK-18 was 0.60 folds. Moreover, in the data set with MCF-10A cells, the “effect on nontumor cells MCF-10A” value was “no effect”. Moreover, the “caspase 3 elevation compared to control untreated cells” value in the data set with caspase 3 was determined as 8.70 fold. The “BAX elevation compared to control untreated cells” value in the data set on BAX was determined as 14.50 fold. Besides, in the data set with p53, the “p53 elevation compared to control untreated cells” value worked out at 5.90 fold. In the data set on caspase 6, the “caspase 6 elevation compared to control untreated cells” value was found to be 9.80 fold.
With `CC1=C(C(=O)OC(C)C)C(c2cccc(O)c2)NC(=S)N1` (stereo not shown) [Compound 7, Isopropyl 4-(3-Hydroxyphenyl)-6-methyl-2-thioxo-1,2,3,4-tetrahydropyrimidine-5-carboxylate], the concentration for half-maximal inhibition (IC50) in the data set with A-549 turned out to be 70 ± 7 nM; with HT-29, 73 ± 7 nM; in the data set on MCF-7 it was 74 ± 7 nM; in [1], 71 nM; with Panc-1, 72 ± 7 nM.
In the same order, the values of `COc1ccc(C2NC(=S)NC(C)=C2C(=O)OC(C)C)cc1OC` (stereo not shown) [Compound 5, Isopropyl 4-(3,4-Dimethoxyphenyl)-6-methyl-2-thioxo-1,2,3,4-tetrahydropyrimidine-5-carboxylate] are 67 ± 6 nM, 70 ± 6 nM, 71 ± 6 nM, 68 nM and 68 ± 6 nM.
Regarding `CC1=C(C(=O)OC(C)C)C(c2cccc(O)c2)NC(=O)N1` (stereo not shown) [Compound 12, Isopropyl 4-(3-Hydroxyphenyl)-6-methyl-2-oxo-1,2,3,4-tetrahydropyrimidine-5-carboxylate], the IC50 stood at 87 ± 5 nM at EGFR; 36 ± 3 nM in the data set on A-549; 38 ± 3 nM in the data set with HT-29; 4.2 ± 0.04 nM at VEGFR-2; 38 ± 3 nM in the data set with MCF-7; 37 nM in data set [1]. Moreover, in the data set with Panc-1, the IC50 is 36 ± 3 nM. For the same molecule, in the data set on MCF-10A cells, the “effect on nontumor cells MCF-10A” value is “no effect”. Also, the “caspase 3 elevation compared to control untreated cells” value in the data set with caspase 3 is listed as 8.20 fold. Besides, in the data set on BAX, the “BAX elevation compared to control untreated cells” value stood at 13.95 fold. In the data set with p53, the “p53 elevation compared to control untreated cells” value was found to be 4.75 fold. The “caspase 6 elevation compared to control untreated cells” value in the data set with caspase 6 was 9.65 fold.
Regarding `COc1cc(C2NC(=S)NC(C)=C2C(=O)OC(C)C)ccc1O` (stereo not shown) [Compound 4, Isopropyl 4-(4-Hydroxy-3-methoxyphenyl)-6-methyl-2-thioxo-1,2,3,4-tetrahydropyrimidine-5-carboxylate], the IC50 is 47 ± 4 nM with A-549; 49 ± 4 nM in the data set on HT-29; 50 ± 5 nM in the data set on MCF-7; 49 nM in data set [1]; 48 ± 4 nM in the data set with Panc-1.
For `COc1cc(C2NC(=S)NC(C)=C2C(=O)OC(C)C)cc(OC)c1OC` (stereo not shown) [Compound 6, Isopropyl 6-Methyl-2-thioxo-4-(3,4,5-trimethoxyphenyl)-1,2,3,4-tetrahydropyrimidine-5-carboxylate], the 50% inhibitory concentration (IC50) is 98 ± 6 nM against EGFR; 42 ± 4 nM with A-549; 47 ± 4 nM in the data set with HT-29; 5.3 ± 0.05 nM at VEGFR-2; 46 ± 4 nM in the data set on MCF-7; 45 nM in data set [1]. Also, in the data set with Panc-1, the IC50 stood at 44 ± 4 nM.
In the case of `COc1cc(C2NC(=O)NC(C)=C2C(=O)OC(C)C)ccc1O` (stereo not shown) [Compound 9, Isopropyl 4-(4-Hydroxy-3-methoxyphenyl)-6-methyl-2-oxo-1,2,3,4-tetrahydropyrimidine-5-carboxylate], the IC50 in the data set with A-549 came out at 74 ± 7 nM; in the data set with HT-29, 77 ± 7 nM; in the data set on MCF-7 it was 79 ± 7 nM; in [1] it was 76 nM; in the data set with Panc-1, 75 ± 7 nM.
For the molecule `COc1ccc(C2NC(=O)NC(C)=C2C(=O)OC(C)C)cc1O` (stereo not shown) [Compound 14, Isopropyl 4-(3-Hydroxy-4-methoxyphenyl)-6-methyl-2-oxo-1,2,3,4-tetrahydropyrimidine-5-carboxylate], the IC50 against EGFR was determined as 92 ± 5 nM; in the data set with A-549, 40 ± 4 nM; with HT-29, 43 ± 4 nM; at VEGFR-2 it was 4.7 ± 0.04 nM; in the data set with MCF-7, 44 ± 4 nM; in data set [1], 41 nM. The IC50 with Panc-1 came to 42 ± 4 nM. Further, the “CK 18 protein expression level compared to control untreated cells” value in the data set with CK-18 came out at 0.40 folds. Also, the “caspase 3 elevation compared to control untreated cells” value in the data set with caspase 3 came out at 7.40 fold. Moreover, in the data set on BAX, the “BAX elevation compared to control untreated cells” value is recorded as 11.50 fold. Moreover, the “p53 elevation compared to control untreated cells” value in the data set on p53 was found to be 3.10 fold. For the same molecule, in the data set on caspase 6, the “caspase 6 elevation compared to control untreated cells” value stood at 8.50 fold.
